Experimental findings from ChEMBL document CHEMBL3751694, “1-Piperazinylphthalazines as potential VEGFR-2 inhibitors and anticancer agents: Synthesis and in vitro biological evaluation” (Eur J Med Chem, 2016) are described below.

Molecules are shown by their SMILES.

Common to all, as to type: functional
Assay [1] in a line: Growth inhibition of human UO31 cells at 10 uM after 48 hrs by SRB method. The settings on record: UO-31, 48 h, read-out: GI. The method, boiled down: (§1)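 NCI 56-line screen, single-dose primary assay at 10^-5 M. Cells grown in RPMI 1640 with 5% FBS and 2 mM L-glutamine, plated at 5000–40,000 cells/well and held 24 h at 37 °C, 5% CO2 before drug addition. Compound was given from DMSO stock, exposure 48 h, then TCA fixation and SRB staining with absorbance at 515 nm. % growth is taken relative to time-zero and untreated controls.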

The subject of a further assay is NCI-H522. The assay can be described thus: Growth inhibition of human NCI-H522 cells at 10 uM after 48 hrs by SRB method. The following applies: NCI-H522, 48 h, read-out: GI. The method, boiled down:
(§2)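 NCI 56-line primary screen at a single 10^-5 M concentration. Cells grown in RPMI 1640 with 5% FBS and 2 mM L-glutamine, plated at 5000–40,000 cells/well, then preincubated for 24 h. Exposure was 48 h at 37 °C and 5% CO2. Adherent cells were fixed with cold TCA at 10% final, suspension cells at 16%. Staining used 0.4% SRB, read at 515 nm. Results are % growth inhibition relative to control.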
For orientation: The SRB assay estimates cell density from bound dye.

Assay [2] can be described thus: Growth inhibition of human […] cells at 10 uM after 48 hrs by SRB method. The following applies: read-out: GI. The method, boiled down: as §2
The next assay has as its system K562. The assay can be described thus: Growth inhibition of human K562 cells at 10 uM after 48 hrs by SRB method. The following applies: K562, 48 h, read-out: GI. The method, boiled down: as §2
A further assay relates to T47D. The assay is described as follows: Growth inhibition of human T47D cells at 10 uM after 48 hrs by SRB method. The settings on record: read-out: GI. In outline:
as §1

Assay [3] can be described thus: Growth inhibition of human PC3 cells at 10 uM after 48 hrs by SRB method. The following applies: PC-3, 48 h, read-out: GI. The method, boiled down:
as §2

The subject of the next assay is A498. The assay can be described thus: Growth inhibition of human A498 cells at 10 uM after 48 hrs by SRB method. The following applies: A498, 48 h, read-out: GI. The method, boiled down: as §2
For another assay, the system named is SK-MEL-2. The assay can be described thus: Growth inhibition of human SK-MEL-2 cells at 10 uM after 48 hrs by SRB method. The settings on record: SK-MEL-2, 48 h, read-out: GI. In outline:
as §2

The test system of a further assay is SR. The assay can be described thus: Growth inhibition of human SR cells at 10 uM after 48 hrs by SRB method. The settings on record: read-out: GI. In outline:
as §2

Assay [4] is described as follows: Growth inhibition of human MOLT4 cells at 10 uM after 48 hrs by SRB method. The following applies: MOLT-4, 48 h, read-out: GI. In outline:
as §2

A short description of assay [5]: Growth inhibition of human HL-60(TB) cells at 10 uM after 48 hrs by SRB method. The settings on record: HL-60, 48 h, read-out: GI. The method, boiled down:
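NCI single-dose primary screen at 10^-5 M, 48 h exposure. Cells grown in RPMI 1640 with 5% FBS and 2 mM L-glutamine. Suspension cells fixed in situ with TCA (final 16%), stained with SRB, absorbance read at 515 nm. Percent growth inhibition calculated against time-zero and untreated control plates.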

For another assay, the system named is MDA-MB-468. The assay is described as follows: Growth inhibition of human MDA-MB-468 cells at 10 uM after 48 hrs by SRB method. The following applies: MDA-MB-468, 48 h, read-out: GI. The method, boiled down: as §2
The subject of another assay is NCI/ADR-RES. The assay is described as follows: Growth inhibition of human NCI/ADR-RES cells at 10 uM after 48 hrs by SRB method. The following applies: read-out: GI. In outline: as §2
Assay [6] in a line: Growth inhibition of human OVCAR3 cells at 10 uM after 48 hrs by SRB method. The following applies: OVCAR-3, 48 h, read-out: GI. The method, boiled down:
as §2

Assay [7] in a line: Growth inhibition of human UACC62 cells at 10 uM after 48 hrs by SRB method. The following applies: UACC-62, 48 h, read-out: GI. In outline:
as §1

The subject of the next assay is SK-MEL-5. The assay can be described thus: Growth inhibition of human SK-MEL-5 cells at 10 uM after 48 hrs by SRB method. The settings on record: SK-MEL-5, 48 h, read-out: GI. The method, boiled down:
as §2

Assay [8] is described as follows: Growth inhibition of human HOP92 cells at 10 uM after 48 hrs by SRB method. The following applies: HOP-92, 48 h, read-out: GI. The method, boiled down:
as §2

The subject of a further assay is CCRF-CEM. The assay can be described thus: Growth inhibition of human CCRF-CEM cells at 10 uM after 48 hrs by SRB method. The following applies: read-out: GI. In outline:
as §2

Another assay has as its system MCF7. The assay is described as follows: Growth inhibition of human MCF7 cells at 10 uM after 48 hrs by SRB method. The following applies: MCF7, 48 h, read-out: GI. The method, boiled down:
as §2

Assay [9] is described as follows: Growth inhibition of human Caki1 cells at 10 uM after 48 hrs by SRB method. The settings on record: CAKI-1, 48 h, read-out: GI. In outline: as §2
Assay [10] is described as follows: Growth inhibition of human UACC257 cells at 10 uM after 48 hrs by SRB method. The following applies: UACC-257, 48 h, read-out: GI. The method, boiled down:
as §1

Assay [11] is described as follows: Growth inhibition of human COLO205 cells at 10 uM after 48 hrs by SRB method. The following applies: COLO 205, 48 h, read-out: GI. The method, boiled down: as §2
Assay [12] can be described thus: Growth inhibition of human TK10 cells at 10 uM after 48 hrs by SRB method. The following applies: TK-10, 48 h, read-out: GI. In outline: as §1
Assay [13] in a line: Growth inhibition of human HCT116 cells at 10 uM after 48 hrs by SRB method. The following applies: HCT-116, 48 h, read-out: GI. In outline: as §2
For the next assay, the system named is NCI-H226. The assay is described as follows: Growth inhibition of human NCI-H226 cells at 10 uM after 48 hrs by SRB method. The following applies: NCI-H226, 48 h, read-out: GI. In outline: as §2
Another assay deals with A549. The assay can be described thus: Growth inhibition of human A549 cells at 10 uM after 48 hrs by SRB method. The following applies: A549, 48 h, read-out: GI. In outline:
as §2

The test system of another assay is MDA-MB-231. The assay can be described thus: Growth inhibition of human MDA-MB-231 cells at 10 uM after 48 hrs by SRB method. The settings on record: MDA-MB-231, 48 h, read-out: GI. In outline:
as §2

A short description of assay [14]: Growth inhibition of human IGROV1 cells at 10 uM after 48 hrs by SRB method. The following applies: IGROV-1, 48 h, read-out: GI. The method, boiled down: as §2
The nature of assay [15]: Growth inhibition of human OVCAR8 cells at 10 uM after 48 hrs by SRB method. The settings on record: OVCAR-8, 48 h, read-out: GI. In outline: as §2

As for `COc1ccc(C(=O)CN2CCN(c3nnc(-c4ccccc4)c4ccccc34)CC2)cc1`, the inhibition of growth at 10 µM in assay [1] worked out at 35%; in the assay on NCI-H522, 35%; in assay [2] it was 32%; in the assay with K562, 30%; in the assay on T47D, 36%.

In the case of `O=C(CN1CCN(c2nnc(-c3ccccc3)c3ccccc23)CC1)Nc1ccc(Cl)cc1`, the inhibition of growth at 10 µM in assay [3] was determined as 32%; in assay [1], 34%; in the assay on A498, 36%; with SK-MEL-2, 33%; in the assay with NCI-H522, 53%; in the assay on SR, 40%. Moreover, the inhibition of growth at 10 µM in assay [2] amounted to 40%; in assay [4], 41%; with K562, 30%; in assay [5], 30%; in the assay on T47D it was 57%; in the assay on MDA-MB-468, 53%.

Consider `O=C(CN1CCN(c2nnc(-c3ccccc3)c3ccccc23)CC1)c1ccc(Cl)cc1`, for which the inhibition of growth at 10 µM was found to be 57% with NCI-H522; 30% in [4]; 33% with K562; 41% in the assay on T47D; 38% with MDA-MB-468.

For the molecule `O=C(CN1CCN(c2nnc(-c3ccccc3)c3ccccc23)CC1)Nc1nccs1`, the inhibition of growth at 10 µM in assay [3] worked out at 38%; in assay [1], 40%; with NCI/ADR-RES it was 32%; in assay [6] it was 38%; in [7] it was 37%; in the assay with SK-MEL-5, 36%. The inhibition of growth at 10 µM in the assay on NCI-H522 was determined as 41%; in [8] it was 35%; in the assay with SR, 31%; in [2], 51%; in assay [4], 39%; in the assay with K562, 36%. For the same molecule, the inhibition of growth at 10 µM in assay [5] was determined as 38%; with CCRF-CEM, 30%; in the assay with T47D, 64%; in the assay with MDA-MB-468 it was 59%.

For `N#Cc1ccc(NC(=O)CN2CCN(c3nnc(-c4ccccc4)c4ccccc34)CC2)cc1`, the inhibition of growth at 10 µM is 30% in the assay with MCF7; 49% in assay [1]; 34% in assay [9]; 44% with A498; 32% in assay [7]; 30% in [10]. The inhibition of growth at 10 µM in the assay on SK-MEL-5 was determined as 47%; in assay [11] it was 32%; with NCI-H522 it was 37%; in assay [8], 40%; in the assay on SR it was 36%; in assay [2], 39%. The inhibition of growth at 10 µM is 43% in assay [4]; 34% with K562; 30% in [5]; 64% with T47D; 50% in the assay on MDA-MB-468.

`COc1ccc(-c2csc(NC(=O)CN3CCN(c4nnc(-c5ccccc5)c5ccccc45)CC3)n2)cc1`: the inhibition of growth at 10 µM in [3] stood at 47%; in [1], 48%; in [12] it was 32%; in assay [9], 33%; in the assay on A498, 43%; with SK-MEL-5, 46%. Moreover, the inhibition of growth at 10 µM in assay [13] is 32%; in assay [11], 40%; with NCI-H522, 34%; in the assay on NCI-H226 it was 36%; in the assay on A549 it was 34%; with SR, 44%. Moreover, the inhibition of growth at 10 µM in assay [2] came to 50%; in assay [4] it was 62%; in the assay on K562, 48%; in [5], 40%; with CCRF-CEM, 34%; in the assay on T47D, 82%. Further, the inhibition of growth at 10 µM in the assay with MDA-MB-468 was found to be 58%; with MDA-MB-231, 42%.

For the molecule `COc1ccc(NC(=O)CN2CCN(c3nnc(-c4ccccc4)c4ccccc34)CC2)cc1`, the figures for the inhibition of growth at 10 µM in the assay on NCI-H522, with T47D and with MDA-MB-468 were 30%, 55% and 37%, respectively.

As to `O=C(CN1CCN(c2nnc(-c3ccccc3)c3ccccc23)CC1)Nc1ccccc1Cl`, the inhibition of growth at 10 µM in assay [3] came to 45%; in assay [1], 37%; in assay [14] it was 46%; in [10], 30%; in the assay on NCI-H522, 42%; in assay [8], 31%. The inhibition of growth at 10 µM in the assay with SR came to 36%; in [2] it was 48%; in [4], 31%; in the assay with K562, 33%; in assay [5], 40%; with T47D, 58%. Moreover, in the assay on MDA-MB-468, the inhibition of growth at 10 µM turned out to be 43%.

With `O=C(CN1CCN(c2nnc(-c3ccccc3)c3ccccc23)CC1)Nc1cccc(C(F)(F)F)c1`, the inhibition of growth at 10 µM in the assay with MCF7 was 41%; in [3], 40%; in the assay with A498, 32%; in [7] it was 41%; in the assay on SK-MEL-5, 41%; with NCI-H522, 53%. In addition, the inhibition of growth at 10 µM in the assay with A549 came to 34%; with SR, 55%; in assay [2] it was 46%; in assay [4], 52%; with K562, 38%; in the assay with CCRF-CEM, 31%. Moreover, the inhibition of growth at 10 µM was found to be 59% in the assay with T47D and 60% in the assay with MDA-MB-468.

For `O=C(CN1CCN(c2nnc(-c3ccccc3)c3ccccc23)CC1)Nc1c(Cl)cccc1Cl`, the inhibition of growth at 10 µM in assay [3] stood at 34%; in assay [1], 38%; in assay [15], 35%; in the assay with SK-MEL-5, 44%; in the assay with NCI-H522 it was 34%; in the assay with NCI-H226, 30%. For the same molecule, the inhibition of growth at 10 µM in [8] came out at 47%; with SR it was 40%; in assay [2] it was 48%; in [4] it was 42%; in the assay with K562, 43%; in [5], 38%. Also, the inhibition of growth at 10 µM worked out at 60% in the assay with T47D and 43% in the assay on MDA-MB-468.
